# Results as given in ChEMBL document CHEMBL4613307, “Sigma Receptor Ligands Carrying a Nitric Oxide Donor Nitrate Moiety: Synthesis, In Silico, and Biological Evaluation” (ACS Med Chem Lett, 2020).
# pIC50, pKi: −log10 of the molar value. Activity calls are given as the source filed them. The rule behind the calls is not given here.
# Assays:
# [1] = biological target: Sigma non-opioid intracellular receptor 1 (Cavia porcellus, UniProt Q60492); assay: Displacement of [3H]-(+)-pentazocine from sigma1 receptor in guinea pig brain membranes incubated for 1 hr by liquid scintillation counting method; assay type: cell membranes, Membrane
# Sequence of Sigma non-opioid intracellular receptor 1 (Q60492 whole entry): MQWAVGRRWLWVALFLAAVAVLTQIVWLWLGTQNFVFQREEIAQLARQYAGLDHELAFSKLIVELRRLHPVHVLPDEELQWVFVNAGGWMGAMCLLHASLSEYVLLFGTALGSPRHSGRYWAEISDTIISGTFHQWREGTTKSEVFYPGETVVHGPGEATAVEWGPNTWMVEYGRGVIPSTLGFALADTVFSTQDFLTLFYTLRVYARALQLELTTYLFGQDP
# Method in brief: (§1)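 Radioligand binding at σ1 and σ2 receptors, with [3H]DTG as the σ2 radioligand. Ki given as mean ± SD of at least two experiments run in triplicate.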
# [2] = biological target: T1, Sigma intracellular receptor 2 (Homo sapiens, UniProt Q5BJF2); assay: Displacement of [3H]-di-o-tolylguanidine from sigma2 receptor (unknown origin) incubated for 1 hr in presence of (+)SKF10047 by liquid scintillation counting method; method in brief: as §1
# T1 sequence (Q5BJF2 whole entry): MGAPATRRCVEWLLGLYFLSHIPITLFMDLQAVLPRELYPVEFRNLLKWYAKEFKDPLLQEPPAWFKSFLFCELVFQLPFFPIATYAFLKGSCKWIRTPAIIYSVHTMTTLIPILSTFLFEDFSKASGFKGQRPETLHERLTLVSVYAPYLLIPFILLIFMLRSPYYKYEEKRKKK
# MCF7 [3] = assay: Cytotoxicity against human MCF7 cells assessed as reduction in cell viability after 24 hrs by MTT assay; assay type: functional, cell-based; details: MCF7, 24 h
# Method in brief: (§2)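 MTT viability assay in Caco-2, MCF-7 and HFF-1 cells; top tested concentration 100 μM. IC50 given as mean ± SD of at least two experiments run in quadruplicate.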
# MCF7 [4] = assay: Cytotoxicity against human MCF7 cells assessed as reduction in cell viability at 100 uM after 24 hrs by MTT assay relative to control; assay type: functional
# [5] = Drug metabolism in Tris-HCl buffer assessed as amount of nitrite released at 100 uM and 37 degree C after 30 mins in presence of nitrate reductase and NADPH by Griess reagent based spectrophotometric analysis; assay type: physicochemical; details: 0.5 h
# Method in brief: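 Test agents at 100 μM incubated in Tris-HCl buffer at 37 °C for 30 min; total nitrite measured with Griess reagent.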
# Caco-2 [6] = assay: Cytotoxicity against human Caco2 cells assessed as reduction in cell viability after 24 hrs by MTT assay; assay type: functional, cell-based; details: Caco-2, 24 h; method in brief: as §2
# HFF-1 [7] = assay: Cytotoxicity against human HFF1 cells assessed as reduction in cell viability after 24 hrs by MTT assay; assay type: cell-based; details: HFF-1, 24 h; method in brief: as §2
# Caco-2 [8] = assay: Cytotoxicity against human Caco2 cells assessed as reduction in cell viability at 100 uM after 24 hrs by MTT assay relative to control; assay type: functional
# HFF-1 [9] = assay: Cytotoxicity against human HFF1 cells assessed as reduction in cell viability at 100 uM after 24 hrs by MTT assay relative to control; assay type: cell-based; details: hff-1, 24 h
# [10] = biological target: Sigma non-opioid intracellular receptor 1 (Cavia porcellus) (UniProt Q60492); assay: Displacement of [3H]-(+)-pentazocine from sigma1 receptor in guinea pig brain membranes at 10 uM incubated for 1 hr by liquid scintillation counting method relative to control; assay type: cell membranes; details: Membrane
# Sequence of Sigma non-opioid intracellular receptor 1 (Cavia porcellus) (Q60492 whole entry): as the sequence (Q60492 whole entry) above
# [11] = biological target: T1, Sigma intracellular receptor 2; assay: Displacement of [3H]-di-o-tolylguanidine from sigma2 receptor (unknown origin) at 10 uM incubated for 1 hr in presence of (+)SKF10047 by liquid scintillation counting method relative to control
# MCF7 [12] = assay: Cytotoxicity against human MCF7 cells assessed as restoration of cell viability loss at IC50 after 24 hrs in presence of PTZ by MTT assay; assay type: functional, cell-based
# Method in brief: (§3)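 MCF-7 cells given the test agent at its viability-reducing concentration together with 1 μM σ1 agonist (+)-pentazocine or 1 μM σ2 antagonist 1-phenethylpiperidine (AC927); viability read by MTT.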
# MCF7 [13] = assay: Cytotoxicity against human MCF7 cells assessed as restoration of cell viability loss at IC50 after 24 hrs in presence of AC927 by MTT assay; assay type: functional, cell-based; method in brief: as §3
pKi [1],pKi [2],SMILES,pIC50 (MCF7 [3]),Activity (MCF7 [4]),also measured
7.05,5.57,O=C(NCCN1CCC(Cc2ccccc2)CC1)c1ccc(CO[N+](=O)[O-])cc1,–,–,–
7.19,7.03,O=C(NCCCN1CCC(Cc2ccccc2)CC1)c1cccc(CO[N+](=O)[O-])c1,–,–,–
6.77,5.60,O=C(Cc1ccc(CO[N+](=O)[O-])cc1)NC1CCN(Cc2ccccc2)CC1,–,–,–
7.03,7.15,O=C(NCCCCCN1CCC(Cc2ccccc2)CC1)c1ccc(CO[N+](=O)[O-])cc1,–,–,–
< 5.00,< 5.00,O=C(O)c1ccc(CO)cc1,< 4.00,<50%,inhibition [10]: < 50%; inhibition [11]: < 50%
6.60,7.05,O=C(NCCCCN1CCC(Cc2ccccc2)CC1)c1ccc(CO[N+](=O)[O-])cc1,4.59,–,Drug metabolism [5]: 13 µM; pIC50 (Caco-2 [6]): 4.55; pIC50 (HFF-1 [7]): < 4.00; Activity (MCF7 [12]): inactive; Activity (MCF7 [13]): inactive; Activity (HFF-1 [9]): < 50%
7.31,6.48,O=C(NCCN1CCC(Cc2ccccc2)CC1)c1cccc(CO[N+](=O)[O-])c1,4.44,–,Drug metabolism [5]: 13 µM; pIC50 (Caco-2 [6]): 4.23; pIC50 (HFF-1 [7]): < 4.00; Activity (HFF-1 [9]): < 50%

# Continued, compound first:
SMILES,pKi [1],pKi [2],pIC50 (MCF7 [3]),Activity (MCF7 [4]),also measured
O=C(NCCCCN1CCC(Cc2ccccc2)CC1)c1ccc(CO)cc1,6.15,5.59,< 4.00,<50%,–
Cc1ccc(C(=O)NCCCCN2CCC(Cc3ccccc3)CC2)cc1,7.21,6.90,4.06,<50%,–
O=C(Cc1cccc(CO[N+](=O)[O-])c1)NC1CCN(Cc2ccccc2)CC1,7.72,6.49,< 4.00,<50%,Drug metabolism [5]: 1.3 µM; pIC50 (Caco-2 [6]): < 4.00; pIC50 (HFF-1 [7]): < 4.00; Activity (Caco-2 [8]): <50%; Activity (HFF-1 [9]): < 50%
O=C(NC1CCN(Cc2ccccc2)CC1)c1cccc(CO[N+](=O)[O-])c1,7.62,7.72,–,–,–
COc1cccc2c1C(=O)c1c(O)c3c(c(O)c1C2=O)C[C@@](O)(C(=O)CO)C[C@@H]3O[C@H]1C[C@H](N)[C@H](O)[C@H](C)O1 [DOXORUBICIN],–,–,–,–,pIC50 (Caco-2 [6]): 4.68; pIC50 (HFF-1 [7]): < 4.00; Activity (HFF-1 [9]): < 50%
O=C(O)c1ccc(CO[N+](=O)[O-])cc1,< 5.00,< 5.00,< 4.00,<50%,inhibition [10]: < 50%; inhibition [11]: < 50%
Cc1ccc(C(=O)O)cc1 [4-METHYLBENZOIC ACID],< 5.00,< 5.00,< 4.00,<50%,inhibition [10]: < 50%; inhibition [11]: < 50%
O=C(NCCCN1CCC(Cc2ccccc2)CC1)c1ccc(CO[N+](=O)[O-])cc1,6.84,6.64,–,–,–
C[C@@H]1CCO[C@H]2Cn3cc(C(=O)NCc4ccc(F)cc4F)c(=O)c(O)c3C(=O)N12 [DOLUTEGRAVIR],–,7.74,–,–,–
O=C(NCCCCN1CCC(Cc2ccccc2)CC1)c1cccc(CO[N+](=O)[O-])c1,6.83,7.12,–,–,–
O=C(NC1CCN(Cc2ccccc2)CC1)c1ccc(CO[N+](=O)[O-])cc1,7.66,6.57,< 4.00,<50%,Drug metabolism [5]: 6.3 µM; pIC50 (Caco-2 [6]): < 4.00; pIC50 (HFF-1 [7]): < 4.00; Activity (Caco-2 [8]): <50%; Activity (HFF-1 [9]): < 50%
O=C(NCCCCCN1CCC(Cc2ccccc2)CC1)c1cccc(CO[N+](=O)[O-])c1,7.30,6.85,–,–,–
